The list is not random: actives were taken first. Their share in the collection is about 2.2%.
PolyA inh: polyadenylation inhibitors in yeast reporter cells, primary screen, luminescence, S. cerevisiae; S. cerevisiae SKY197-pL101 polyadenylation reporter, beta-gal luminescence; efflux-impaired pdr1/pdr3 knockout yeast; score 100 = 6 SD above DMSO; activity score, % at 12 µM; actives 0.02% (n = 300,000); AID 1875, 2009;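 active = lowest replicate activity score at least 50, where 100 means six control SD above control mean; inconclusive = lowest score under 50 but half or more replicates reach 50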;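 note: yeast exposed to compound for 9 h at 30 °C; higher score means more reporter readthrough which indicates perturbed polyadenylation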
AI-2 QS modul: Vibrio harveyi AI-2 quorum sensing modulators, primary screen, JMH597 strain, luminescence/OD600 ratio; activity change, % at 7.5 µM; Vibrio harveyi JMH597 AI-2 luminescence/OD600 ratio, 9 h; stronger effect = lower value; strain lacks LuxN and CqsS sensors; 0 = neutral-control median; actives 0.4% (n = 300,000); in the data active = activity change below about -75%, passing the limit was not always enough; inconclusive = no clear call, values can overlap the other calls;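 note: luminescence divided by OD600 gain over 9 h not by final OD600 alone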
HDAC3 inhib: HDAC3 deacetylase inhibitors, primary screen, biochemical, fluorescence, cell-free homogeneous | recombinant HDAC3, fluorogenic peptide/trypsin coupled | AID 2718, 2010 | Histone deacetylase 3 (Homo sapiens), O15379 | inhibition, % at 8.3 µM | actives 0.15% (n = 320,000); in the data active = inhibition above about 26%, passing the limit was not always enough; inconclusive = no clear call, values can overlap the other calls
Target sequence (O15379 whole entry, looked up): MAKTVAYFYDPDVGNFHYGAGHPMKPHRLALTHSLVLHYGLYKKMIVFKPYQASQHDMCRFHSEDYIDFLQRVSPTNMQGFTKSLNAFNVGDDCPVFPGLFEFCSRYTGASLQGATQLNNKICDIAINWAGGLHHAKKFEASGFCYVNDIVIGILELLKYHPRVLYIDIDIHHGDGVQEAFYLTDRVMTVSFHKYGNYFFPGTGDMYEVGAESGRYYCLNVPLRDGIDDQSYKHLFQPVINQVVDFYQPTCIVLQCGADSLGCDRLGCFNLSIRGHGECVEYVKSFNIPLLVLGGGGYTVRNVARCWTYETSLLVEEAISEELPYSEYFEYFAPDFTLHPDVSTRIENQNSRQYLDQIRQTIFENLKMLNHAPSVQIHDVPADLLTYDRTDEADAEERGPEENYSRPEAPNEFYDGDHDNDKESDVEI
T cruzi repl: inhibitors of intracellular T. cruzi growth, primary screen, luminescence, NIH3T3 host cells. AID 1885, 2009. inhibition, % (test concentration not listed). actives 1.4% (n = 300,000). T. cruzi beta-gal in NIH3T3, 90 h;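 active = mean inhibition across valid replicates above about 55%, limit read from the data; inconclusive = mean below that limit but half or more replicates reach it; inactive = mean below it, under half of replicates reach it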;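 note: signal also drops with host cell toxicity which is not excluded here; 0% = plate median of DMSO wells and 100% = zero luminescence signal; higher percent means less beta-gal luminescence so fewer parasites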
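System: NIH/3T3 fibroblasts plus reporter T. cruzi. Medium: DMEM plus 2% FBS. Probe or stimulus: 5000 reporter trypomastigotes per well. Compound: single 50 nL compound addition per well in DMSO. Incubation: co-culture of at least 90 h after 3 h attachment. Detection: GalScreen β-gal luminescence, detergent lysis, 60 min. Evaluation: parasite load inhibition, %.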
Efflux pump mplx: inhibitors of Candida efflux pumps in yeast, primary screen, S. cerevisiae, Nile Red, multiplex | actives 0.44% (n = 330,000) | AID 485275, 2010 | inhibition, % at 10 µM | S. cerevisiae Candida pump triplex;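 active = plate passing quality check with inhibition over a set limit, or well fluorescence over plate mean plus 4 SD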;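 note: Nile Red retained in pooled yeast measured as flow cytometry median fluorescence; 0% = buffer negative control and 100% = Enniatin B positive control; higher means more Nile Red kept so more efflux inhibition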
* marks the source's active call; other numbers are inactive results; ? = inconclusive; nt = no result given; + = active, no number.

SMILES	PolyA inh	AI-2 QS modul	HDAC3 inhib	T cruzi repl	Efflux pump mplx
Cc1c(O)ccc2c(CN3CCN(Cc4ccccc4)CC3)cc(=O)oc12	17.0	9.3	-21.2	56.1*	0.0
COc1ccc(N(C(=O)CCl)C(C)(C(=O)Nc2c(C)cccc2C)c2ccccn2)cc1 (configuration not stated)	14.2	15.5	-2.7	-2.0	0.1
CC(=O)CC1OC(=O)C(Br)=C1NCc1ccccc1 (configuration not stated)	12.6	23.0	-3.0	58.5*	-0.1
CC(C)Oc1ccc(CNC(=O)CC(c2ccccc2)c2cc(Cl)ccc2O)cc1 (configuration not stated)	-12.5	42.4	2.9	56.4*	0.2
N#Cc1cnn(-c2cccc(Cl)c2)c1-n1cccc1	-29.3	3.2	-1.0	2.1	0.2
COc1ccc(Nc2nc(-c3ccccc3)nc3ccccc23)c(OC)c1	24.7	-6.1	-0.5	64.6*	0.3
COc1ccc(/C=C/C(=O)N2CCN(c3ccccn3)CC2)c(OC)c1OC	4.8	11.7	9.3	0.6	0.1
O=C(c1ccc2c3n(nc2c1)-c1ccccc1CO3)N1CCOCC1	-13.8	6.3	-3.5	-11.4	0.0
CCOC(=O)c1nnn(-c2ccc([N+](=O)[O-])cc2[N+](=O)[O-])c1C	-8.3	27.1	0.9	95.9*	0.0
COCC(=O)Nc1ccc(S(=O)(=O)NCC2CCCO2)cc1 (configuration not stated)	-7.2	3.3	-3.3	-8.2	0.0
CN(CCOc1ccccc1)CC(O)COCc1ccccc1F (configuration not stated)	-1.7	3.0	2.3	54.6*	0.0
CCN(CC)CCN(C)C(=O)CCc1nnc(-c2ccc(C)s2)o1	12.1	10.0	2.8	57.4*	-0.1
CN1CCN(c2ccc(-c3cccc(NC(=O)COc4ccc(Cl)cc4Cl)c3)nn2)CC1	5.7	4.3	9.9	53.9	0.1
C=CC[C@H](CC(=O)N[C@H](CO)Cc1ccccc1)C(=O)N[C@@H](COC(=O)[C@H](CC=C)CC(=O)OC(C)(C)C)Cc1c[nH]c2ccccc12	nt	nt	44.3*	nt	-0.1
Cc1[nH]n(C2=NCCS2)c(=O)c1N=Nc1cccc(C(F)(F)F)c1	8.9	61.1	-2.5	59.8*	-0.1
Cc1ccc(C(=O)Nc2ncccc2C)cc1S(=O)(=O)N1CCCCC1	7.5	13.0	0.5	9.4	-0.1
CNC(=S)NNC(=O)c1cc(-c2cccnc2)nc2ccccc12	-4.0	15.5	-2.0	2.4	-0.2
CCOC(=O)CSc1n[nH]c(NC(=O)c2ccc(F)cc2)n1	-10.2	nt	50.5*	-20.1	0.0
CCCCCN(C(=O)CCC(=O)OC(C)C(=O)c1ccccc1)c1c(N)n(CCCC)c(=O)[nH]c1=O (configuration not stated)	-0.3	3.7	1.2	-1.0	0.0
CCOc1ccc(N(CC(=O)NCCC2=CCCCC2)S(=O)(=O)c2ccccc2)cc1	-14.5	-2.8	0.4	62.0*	0.1
COc1cccc(C(=O)Oc2c(Br)cc(Br)cc2/C=N/NC(=O)c2cc(C)[nH]n2)c1	-30.6	59.7	3.5	61.2*	0.4
CNC(=O)c1cc(NC(=O)CCn2nc(-c3ccc(C)cc3)c3ccccc3c2=O)ccc1OC	-2.0	0.4	2.7	27.8	0.0
COc1cc(Cl)c(C)cc1NC(=O)c1cc(S(=O)(=O)N(C)C)ccc1N1CCCC1	9.6	50.4	6.9	22.6	0.1
O=C1CNC(=S)N1CCCc1ccccc1	-7.5	20.7	-6.3	-11.6	0.0
O=C1CCCN1CCCN1CC(C(=O)N(CCO)Cc2ccccc2)CCC1=O (configuration not stated)	2.2	10.7	nt	-12.2	0.0
SMILES	PolyA inh	AI-2 QS modul	HDAC3 inhib	T cruzi repl	Efflux pump mplx
CC(C)Oc1cc(N)c(Cl)cc1Cl	7.1	17.3	1.3	-4.1	0.2
Cc1cc(C)n(-c2nc3ccccc3c(=O)n2OCC#N)n1	-16.2	-10.8	4.0	59.1*	0.0
CCn1c(CCNC(=O)c2cccs2)nnc1SCC(=O)c1ccc(OC)cc1	13.4	3.9	26.6*	-12.9	0.5
Cc1ccc(NC(=S)/N=C(\N)Nc2nc(C)c3cc(C)ccc3n2)c(C)c1	16.6	9.5	-1.0	0.5	0.0
Cc1ccc(CNC(=O)CCC2CCCN(Cc3ccc4cccc(F)c4n3)C2)o1 (configuration not stated)	6.2	22.4	6.3	61.1*	-0.1
COc1cccc(CC2(CO)CCCN(Cc3ccc(CN4CCCCC4)s3)C2)c1 (configuration not stated)	7.7	25.3	0.1	71.2*	0.0
COc1ccc(OCC(=O)N(C)CC2COc3ccccc3O2)cc1 (configuration not stated)	nt	nt	0.9	nt	0.1
O=C(Cn1c(C(F)(F)F)nc2ccccc21)Nc1ccccc1C(=O)O	3.0	8.0	-3.8	-18.2	0.1
Cc1ccc(C(=O)Oc2cc(N)n(S(=O)(=O)c3ccc(C)cc3)n2)cc1	-13.7	20.5	2.0	5.5	-0.1
COc1ccc(C2CC(=O)C(C=NCCO)=C(O)C2)cc1 (configuration not stated)	-6.4	-6.1	-2.6	0.9	0.0
Cc1oc(-c2ccc(Cl)cc2)nc1CN1CCC(C(=O)NCc2cccnc2)CC1	4.4	8.7	1.5	-12.5	0.0
CCOC(=O)CSc1n[nH]c(NC(=O)c2ccccc2)n1	-0.4	33.9	?	-16.8	0.1
C[n+]1ccccc1/C=C/c1ccc(C#N)cc1	8.4	7.6	12.1	-14.8	0.0
Cc1cc(NC(=O)CN2C(=O)CC(c3ccco3)Sc3ccccc32)no1 (configuration not stated)	12.8	27.5	41.1*	-2.8	0.3
COc1ccc(S(=O)(=O)n2nc(OC(=O)c3cccs3)cc2N)cc1	-15.8	34.5	95.3*	-12.9	0.0
CC(=O)N(CCCc1ccc(C(C)(C)C)cc1)CCCN(C)C	-16.2	9.5	-2.6	72.7*	0.1
CCOc1ccc(CN2CCN(Cc3cccc4nonc34)CC2CCO)cc1 (configuration not stated)	-10.3	4.4	1.0	59.9*	0.0
O=C(Nc1nc(-c2ccccn2)cs1)c1ccc(Cl)s1	14.2	-196.5*	-3.7	58.2*	0.2
O=C(NN1C(=O)/C(=C/c2cccs2)SC1=S)c1ccccc1	4.5	16.4	2.4	1.6	-0.1
CCc1nc(SCC(=O)c2ccc3c(c2)OCCO3)c2ccccc2n1	-9.6	22.3	34.2*	31.0	0.1
COc1ccc(-c2c[n+](CC(=O)N3c4ccccc4Sc4ccccc43)c3n2CCC3)cc1	-5.5	53.4	2.3	57.1*	-0.2
